Source: ChEMBL document CHEMBL3243938, “Mercapto heterocyclic carboxylic acids, analogues of 3-mercaptopicolinic acid” (J Med Chem, 1977)
Calls of active or inactive are those of the source. The calls are words filed in the database; no cut-off is given here.

Columns and labels:
[1] = test system: Rattus norvegicus; test: Hypoglycemic activity in 48-hrs fasted rat assessed as decrease in blood glucose level at 300 mg/kg, ip measured up to 4 hrs after drug administration; format: functional, organism-based; set-up: dose 300 mg/kg
Procedure, shortened: (§1)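 Male rats of about 200 g were fasted 48 h. A zero-time tail-vein blood sample was taken on the morning of the test, then compound was given ip as a suspension in 0.9% saline or orally as a suspension in 0.5% tragacanth. Vehicle-only rats served as controls. Tail-vein blood was sampled at 1, 2 and 4 h for glucose.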

[2] = test system: Rattus norvegicus; test: Hypoglycemic activity in 48-hrs fasted rat assessed as decrease in blood glucose level at 300 mg/kg, po measured up to 4 hrs after drug administration; format: functional, organism-based; set-up: dose 300 mg/kg; procedure, shortened: as §1
[3] = test system: Rattus norvegicus; test: Hypoglycemic activity in 48-hrs fasted rat assessed as decrease in blood glucose level at 200 mg/kg, po after 2 hrs; format: functional; procedure, shortened: as §1
[4] = test system: Rattus norvegicus; test: Hypoglycemic activity in 48-hrs fasted rat assessed as decrease in blood glucose level at 200 mg/kg, po after 4 hrs; format: functional; procedure, shortened: as §1
[5] = test system: Rattus norvegicus; test: Hypoglycemic activity in 48-hrs fasted rat assessed as decrease in blood glucose level at 200 mg/kg, po after 1 hr; format: functional; procedure, shortened: as §1
[6] = test system: Rattus norvegicus; test: Hypoglycemic activity in 48-hrs fasted rat assessed as decrease in blood glucose level at 200 mg/kg, ip after 2 hrs; format: functional; conditions: route intraperitoneal; procedure, shortened: as §1
[7] = test system: Rattus norvegicus; test: Hypoglycemic activity in 48-hrs fasted rat assessed as decrease in blood glucose level at 200 mg/kg, ip after 1 hr; format: functional; conditions: route intraperitoneal; procedure, shortened: as §1
[8] = test system: Rattus norvegicus; test: Toxicity in 48-hrs fasted rat assessed as mortality at 200 mg/kg, ip after 4 hrs; format: organism-based; set-up: dose 200 mg/kg, route intraperitoneal; conditions: in vivo
Procedure, shortened: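 Male rats, about 200 g, fasted 48 h before dosing. Given ip as a suspension in 0.9% saline; vehicle-only group run as controls. Tail-vein blood taken at time zero and at 1, 2 and 4 h after dosing.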

Row | SMILES | Activity [1] | Activity [2] | other results
1 | CCOC(=O)c1ncsc1S | inactive | inactive | 
2 | C[S+]([O-])c1cccnc1C(=O)O (centres undefined) | inactive | inactive | 
3 | O=C(O)c1nccnc1S | inactive | inactive | 
4 | O=C(O)c1ncc2ccccc2c1S | inactive | inactive | 
5 | O=C(O)c1ccc(S)c(C(=O)O)n1 | inactive | inactive | 
6 | O=C(O)c1nc2ccccc2cc1S | inactive | inactive | 
7 | O=C(O)c1ncc(S)cc1S | inactive | inactive | 
8 | CCCCNC(=O)NS(=O)(=O)c1ccc(C)cc1 [TOLBUTAMIDE] |  |  | inhibition in vivo at 200 mg/kg [3]: 47%; inhibition in vivo at 200 mg/kg [4]: 48%; inhibition in vivo at 200 mg/kg [5]: 28%
9 | CS(=O)(=O)c1cccnc1C(=O)O | inactive | inactive | 
10 | O=C(O)c1[nH]c2ccccc2c1S |  |  | inhibition in vivo at 200 mg/kg [6]: 51%; inhibition in vivo at 200 mg/kg [7]: 45%; Activity [8]: Toxic
11 | O=C(O)c1nc(C(=O)O)c(S)cc1S | inactive | inactive | 
